# High-throughput results: PubChem, several laboratories
# Most compounds without a hit are left out; they make up all but 4% or so of the library.
# TAAR1 agonist: agonists of human TAAR1 | Q96RJ0 | CHO RD-HGA16 TAAR1, Fluo-8 calcium fluorescence; vehicle wells 0%, saturating PEA agonist 100% | activation, % at 3 µM | actives 0.99% (n = 360,000) | AID 624467;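 active means activation above the mean activation of all test compounds in the run plus 3 SD, cut at about 38% in these data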
# Target sequence (Q96RJ0 whole entry, looked up): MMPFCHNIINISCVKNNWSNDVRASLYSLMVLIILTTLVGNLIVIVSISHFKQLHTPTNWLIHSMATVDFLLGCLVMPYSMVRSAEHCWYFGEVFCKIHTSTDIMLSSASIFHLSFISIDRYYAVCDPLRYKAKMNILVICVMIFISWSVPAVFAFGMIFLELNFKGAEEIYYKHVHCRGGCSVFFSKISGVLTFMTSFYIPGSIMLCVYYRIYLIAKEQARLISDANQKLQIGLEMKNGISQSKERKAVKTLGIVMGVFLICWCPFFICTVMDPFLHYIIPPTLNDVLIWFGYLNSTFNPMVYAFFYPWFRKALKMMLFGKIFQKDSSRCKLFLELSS
#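 System: CHO-derived RD-HGA16 cells with stable Gα16 and human TAAR1 / Times: 17-24 h plating, Fluo-8 75 min 37 °C, 30 min RT / Technique: calcium-sensitive Fluo-8 signal, excitation 470-495, emission 515-575 nm / Measure: % activation relative to PEA EC100 response / Benchmarks: DMSO and PEA EC100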
# DAGLB inhibitor: diacylglycerol lipase beta (human) inhibition. HEK293T DAGLB membrane lysate, EnzChek fluorogenic substrate. inhibition, % at 5.17 µM. Q8NCG7. AID 504411. actives 0.059% (n = 340,000); in the data active means inhibition above about 34%;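 further: 0% = enzyme with vehicle and 100% = wells lacking enzyme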
# TAAR1 antag: antagonists of human TAAR1; Q96RJ0; CHO RD-HGA16 TAAR1, Fluo-8 calcium fluorescence, antagonist; inhibition, % at 3 µM; actives 1.5% (n = 360,000); AID 624466;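 active means inhibition above a per-plate cutoff, the mean inhibition of test compounds on that plate plus 3 SD, cut at about 49% in these data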;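 further: 0% = DMSO plus EC80 beta-PEA response and 100% = DMSO alone without agonist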
#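 Test system: CHO RD-HGA16 cells bearing hTAAR1 | Reagent: β-PEA, EC80 | Compound dosing: 3 µM, single point | Schedule: Dye loading 75 min at 37 °C, then 30 min room temperature | Signal: Calcium fluorescence with Fluo-8 | Evaluation: Percent inhibition of PEA-evoked calcium signal, max/basal emission ratio | Control set: DMSO-only wells and EC80 β-PEA-stimulated wells | Repeats: Singlicate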
# GPR7 antagonist: human neuropeptides B/W receptor 1 antagonism; GPR7-expressing cells, fluorescence antagonist assay; inhibition, % at 4.4 µM; actives 1.1% (n = 290,000); in the data active means inhibition above about 16%, passing the limit was not always enough;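 further: cells stimulated with the agonist NPW; 0% = agonist with vehicle and 100% = vehicle without agonist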
# Target sequence (P48145 whole entry, looked up): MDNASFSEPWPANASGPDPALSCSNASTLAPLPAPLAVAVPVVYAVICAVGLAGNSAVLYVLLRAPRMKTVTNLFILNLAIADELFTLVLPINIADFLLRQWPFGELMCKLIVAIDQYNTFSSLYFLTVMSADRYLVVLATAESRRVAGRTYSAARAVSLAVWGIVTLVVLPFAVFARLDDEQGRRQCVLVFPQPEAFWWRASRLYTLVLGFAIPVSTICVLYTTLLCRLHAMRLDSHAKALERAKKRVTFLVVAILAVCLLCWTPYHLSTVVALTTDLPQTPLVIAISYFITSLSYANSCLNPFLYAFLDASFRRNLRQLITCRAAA
# MPTP inh: blocks calcium-induced mitochondrial swelling; inhibition, % at 10 µM; AID 602449; actives 1.4% (n = 360,000); isolated mouse mitochondria, Ca2+ swelling absorbance, 30 min;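 active means inhibition of 50% or more, scaled per plate between neutral and stimulator controls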;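 further: 0% = DMSO wells given calcium and 100% = 1 mM EGTA wells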
# GPR7 antag conf: confirmation of human GPR7 antagonists. shares compounds with GPR7 antagonist. GPR7-expressing cells, calcium fluorescence antagonist mode. inhibition, % at 4.4 µM. actives 52% (n = 2,400); in the data active means inhibition above about 24%;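 further: stimulated with the GPR7 agonist NPW; 0% = agonist plus vehicle and 100% = vehicle alone without agonist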
# MCHR1 antagonist: antagonizes human MCHR1, a GPR7 antagonist counter-screen. AID 2148. MCHR1-expressing cells, fluorescence antagonist assay. inhibition, % at 4.4 µM. actives 62% (n = 2,400). shares compounds with GPR7 antagonist; in the data active means inhibition above about 22%;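 further: 0% = vehicle with agonist and 100% = vehicle without agonist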
# * = called active by the depositor; nt = no result shown.
SMILES,TAAR1 agonist,DAGLB inhibitor,TAAR1 antag,GPR7 antagonist,MPTP inh,GPR7 antag conf,MCHR1 antagonist
CCC(NC(=O)c1[nH]c(C)c(C(C)=O)c1C)c1ccc(Br)cc1 (centres undefined),5,-1,7,29*,9,-7,10
O=C(C[C@@H]1C=C[C@@H](NC(=O)C2CC2)[C@@H](CO)O1)NCc1ccccc1Cl,1,nt,-17,nt,3,nt,nt
O=C(COc1ccc([N+](=O)[O-])cc1)NCCC1=CCCCC1,-3,-7,0,29*,1,31*,16
CCCCc1c(-c2ccccc2)ncn1CCc1ccccc1OC,3,nt,41,nt,4,nt,nt
CCCNS(=O)(=O)c1cccc(C(=O)OCc2cc(=O)oc3cc(OC)ccc23)c1,9,0,52*,34*,0,33*,57*
COc1ccc(Cc2nc3ccc(C(=O)NCCc4ccccn4)cc3o2)cc1OC,3,-2,18,22*,0,1,14
COc1ccc(CCC(=O)OCC(=O)c2c(N)n(CC(C)C)c(=O)n(C)c2=O)cc1,8,-1,29,28*,0,44*,60*
COC(=O)/C=C1\SC(=Nc2ccccc2)NC1=O,3,0,-28,-2,2,nt,nt
CC1CCCC(C)N1C(=O)c1ccc(S(=O)(=O)NCc2ccco2)cc1 (centres undefined),3,-1,19,31*,0,4,23*
O=c1ccc2cc(S(=O)(=O)Nc3ccc(Br)cc3)ccc2o1,7,-2,15,24*,0,14,22*
O=c1c2ccc([N+](=O)[O-])cc2ncn1CCOc1ccc(Cl)cc1,21,-10,64*,26*,-2,44*,62*
Cn1c(N)c(C(=O)COC(=O)/C=C/c2ccc(S(=O)(=O)N3CCOCC3)cc2)c(=O)n(C)c1=O,5,-1,-4,24*,1,2,11
Cn1cc(CC(=O)Nc2ccc(Oc3cccnc3)cc2)c2ccccc21,0,nt,18,nt,nt,nt,nt
COc1cc(CC(=O)N2CCN(S(=O)(=O)c3ccc(C(C)C)cc3)CC2)cc(OC)c1OC,0,1,-29,nt,0,nt,nt
O=C(NC1CCCCC1)C(c1ccc(-c2ccccc2)cc1)n1c(=O)c(-c2ccco2)nc2ccccc21 (centres undefined),0,nt,-16,nt,-2,nt,nt
Cc1ccc2c(c1)N(CC(=O)OC(CC(C)C)C(=O)NC1CCCC1)C(=O)CO2 (centres undefined),3,-3,24,29*,1,30*,33*
OCCNc1ncnc2c1ncn2[C@H]1CN(Cc2ccncc2)C[C@@H](CO)O1,0,nt,-5,nt,-3,nt,nt
COC(=O)C1=C(C)N(Cc2ccccc2C(F)(F)F)C(=NCc2ccc(C(F)(F)F)cc2)NC1c1cccc(Cl)c1 (centres undefined),2,nt,-54,nt,nt,nt,nt
COC(=O)C1CCN(C(c2cc(OC)c(OC)c(OC)c2)c2sc3nc(C)nn3c2O)CC1 (centres undefined),1,-2,-9,23*,-2,-10,3
CCOC(=O)c1c(C)c(C)n2c1NC(=O)C2,1,nt,5,nt,1,nt,nt
C[C@H](O)[C@@H]1C(=O)N2CCc3c([nH]c4c(-c5ccccc5)cccc34)[C@@H]2C[C@@H]1N(C)C(=O)Nc1cccc2ccccc12,5,nt,27,nt,nt,nt,nt
N#Cc1c(NC(=O)CSc2ncn[nH]2)sc2c1CCCCC2,21,-3,8,5,6,nt,nt
C[C@@H]1CN([C@@H](C)CO)C(=O)CCCn2nncc2CO[C@@H]1CN(C)S(=O)(=O)c1ccc2ccccc2c1,0,-2,-7,nt,0,nt,nt
CN1/C(=C\C(=S)NC(=O)c2ccccc2Cl)C(C)(C)c2ccccc21,5,15,25,38*,7,11,43*
CC(=O)OCCNc1cc(Sc2nc3ccccc3[nH]2)c2nonc2c1[N+](=O)[O-],2,-5,22,33*,0,60*,101*
SMILES,TAAR1 agonist,DAGLB inhibitor,TAAR1 antag,GPR7 antagonist,MPTP inh,GPR7 antag conf,MCHR1 antagonist
O=C(O)CC(CC(=O)Nc1ccc(-n2ccc(C(F)(F)F)n2)cc1)c1ccccc1 (centres undefined),11,0,-9,-2,4,nt,nt
COc1ccccc1-n1c(SCC(=O)NC2CCCCC2)nc2c(c1=O)SCC2,-2,0,-9,29*,0,6,17
Cc1nc2c(c(=O)c3ccccc3n2C)c(=O)n1C1CCCC1,11,nt,11,nt,nt,nt,nt
O=C(Nc1ccc([N+](=O)[O-])cc1)c1ccc(Cn2cc([N+](=O)[O-])cn2)cc1,15,2,40,24*,13,66*,72*
Cc1onc(-c2ccccc2)c1C(=O)NC(=S)NNC(=O)c1ccncc1,0,2,-2,-12,-1,nt,nt
O=C(CSc1nc2ccccc2o1)N1CCOCC1,0,-1,-5,-7,-1,nt,nt
Cc1ccc2oc(=O)n(CC(=O)c3ccc(F)cc3)c2c1,1,-2,11,25*,1,-1,12
Cc1nc(N)ncc1CCC1OCCO1,1,-3,-29,nt,0,nt,nt
Cc1cc(/C=C(\C#N)c2nc3ccccc3[nH]2)c(C)n1C,2,0,-12,-3,2,nt,nt
COc1ccc(C(=O)c2[nH]c(N)c(C(=O)NCCc3c[nH]c4ccccc34)c2-c2c(F)cccc2Cl)cc1,1,nt,7,nt,1,nt,nt
O=C(CC[C@H]1O[C@@H](n2ccc(=O)[nH]c2=O)[C@H](O)[C@@H]1O)NCCN1CCOCC1,2,nt,-14,nt,-2,nt,nt
O=[N+]([O-])c1ccc(N2CCN(c3cccc(Cl)c3)CC2)nc1,1,-4,16,51*,1,29*,70*
CN1C(=O)C(O)(CC(=O)/C=C/C=C/c2ccccc2)c2ccccc21 (centres undefined),3,0,-4,23*,-2,-16,10
C(#Cc1ccccc1)C[N+]1(CC#Cc2ccccc2)CCCCC1,13,2,6,-4,-1,nt,nt
COc1cccc(NC(=O)c2sc3nc(N4CCOCC4)c4c(c3c2N)CCCC4)c1,-1,0,-20,-2,-2,nt,nt
O=C(NCCc1ccccc1)C1CCN(Cc2cccc3ccccc23)CC1,6,1,2,28*,0,4,10
Cc1cn([C@H]2C[C@H](O)[C@@H](CNCc3ccc(F)c(N4CCOCC4)c3)O2)c(=O)[nH]c1=O,1,1,-16,nt,-1,nt,nt
CCOC(=O)c1noc2c1CCC2,1,nt,-12,nt,-1,nt,nt
O=C(CC(C(=O)N1CCc2ccccc21)n1ccnc1)NCC1CCCO1 (centres undefined),6,1,-8,24*,-1,4,4
O=C(c1cc(-c2ccccc2Cl)on1)N1CCCC1,2,-3,-6,27*,0,17,7
